≈ marks a conversion by molar mass, not a printed value. Calls of active or inactive are those of the source. No cut-off for these calls is given here.
What was measured:
[1] = Cytotoxicity in human Corneal fibroblasts assessed as LDH release at 10 uM after 24 hrs; type: cell-based; details: corneal fibroblast
Summary of the method: (§1)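 Human corneal fibroblasts are exposed to test samples for 24 h, and cytotoxicity is read as LDH leakage into the medium. Biological replicates.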

Staphylococcus aureus [2] = test: Induction of plasma membrane permeability in methicillin-resistant Staphylococcus aureus DM9808R assessed as increase in fluorescence intensity at 12.5 ug/ml measured every 1 sec for 50 mins by SYTOX green dye based fluorimetric assay; type: functional
Summary of the method: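 Exponential-phase MRSA DM9808R grown on TSA, washed twice and resuspended in PBS (10 mM, pH 7) to OD600 0.2. Cells were loaded with 0.3 μM SYTOX Green in the dark until fluorescence stabilized. Test samples were then added (final DMF 0.5%). Fluorescence at ex 504/em 523 nm was recorded every 1 s for 50 min. Biological replicates.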

Staphylococcus aureus [3] = test: Bactericidal activity against methicillin-resistant Staphylococcus aureus DM9808R assessed as log reduction in bacterial count at 2 times MIC up to 2 hrs by time kill assay; type: functional
Summary of the method: (§2)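 Time-kill. Starting inoculum 10^5−10^6 CFU/mL, exposed to 0.5×, 1×, 2× and 4× MIC at 35 °C. Colonies were counted after 24 h at 35 °C and CFU/mL calculated. Biological replicates.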

[4] = Ratio of HC50 for New Zealand white rabbit RBC to MIC for methicillin-sensitive Staphylococcus aureus DM4583R
Summary of the method: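 HC50 measured on fresh New Zealand white rabbit RBCs, washed three times in PBS, at 4% v/v final. Cells were incubated with 2-fold serial dilutions (DMF final 0.5%) at 37 °C for 1 h, then centrifuged. Supernatant absorbance was read at 576 nm, with PBS as 0% and 2% Triton X-100 as 100% lysis. HC50 is the concentration lysing 50% of cells, divided by MIC from broth microdilution.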

Staphylococcus aureus [5] = test: Bactericidal activity against methicillin-resistant Staphylococcus aureus DM9808R assessed as log reduction in bacterial count at 4 times MIC up to 2 hrs by time kill assay; type: functional; summary of the method: as §2
[6] = Cytotoxicity in human Corneal fibroblasts assessed as LDH release at 100 uM after 24 hrs; type: cell-based; details: corneal fibroblast; summary of the method: as §1
[7] = Cytotoxicity against human Corneal fibroblasts assessed cell viability at 100 uM after 24 hrs by Cell Titer-Glo luminescent assay; type: cell-based, Corneal fibroblast; details: read-out: Activity
Summary of the method: (§3)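 ATP luminescence viability in human corneal fibroblasts, ~10000 cells per well, duplicate wells. After 24 h exposure the plate is equilibrated 0.5 h at 22 °C before Cell Titer-Glo addition and luminescence read. 1% Triton X-100 serves as positive control, medium-treated cells as negative control. Biological replicates.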

Bacillus cereus = test: Antibacterial activity against Bacillus cereus ATCC 11778 after 24 hrs by broth microdilution method; type: functional; details: ATCC 11778, 24 h
Summary of the method: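 MIC by CLSI broth microdilution in cation-adjusted Mueller–Hinton broth, tubes. Compounds in H2O or DMF, diluted in PBS to 1000 μg/mL stocks, then serial 2-fold dilutions (final DMF 2.5%). Inoculum ~5×10^5 CFU/mL from TSA plates grown 35 °C 20 h. Incubation 35 °C 24 h; MIC = no visible growth vs control. Biological replicates.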

[8] = Cytotoxicity against human Corneal fibroblasts assessed cell viability at 50 uM after 24 hrs by Cell Titer-Glo luminescent assay; type: cell-based, Corneal fibroblast; details: read-out: Activity; summary of the method: as §3

COC(=O)[C@H](CCCNC(=N)N)NC(=O)COc1cc(O)c2c(=O)c(OCC(=O)N[C@@H](CCCNC(=N)N)C(=O)OC)c(-c3ccc(OC)cc3)oc2c1CC=C(C)C
Activity [1]: -1.52%
Activity (Staphylococcus aureus [2]): Active
Activity (Staphylococcus aureus [3]): 3 deltalog10CFU/ml
Ratio [4]: > 511
Activity (Staphylococcus aureus [5]): 3 deltalog10CFU/ml
Activity [6]: 23.9%
viability at 24 h, 100 µM [7]: 57.7%
MIC (Bacillus cereus): 3.8 µM (≈ 3.13 µg/mL)
viability at 24 h, 50 µM [8]: 97.7%

Source: ChEMBL document CHEMBL4011638, “Semisynthetic Flavone-Derived Antimicrobials with Therapeutic Potential against Methicillin-Resistant Staphylococcus aureus (MRSA)” (J Med Chem, 2017)
